The source of these data is ChEMBL document CHEMBL2203045, “Development of 5-nitrothiazole derivatives: identification of leads against both replicative and latent Mycobacterium tuberculosis” (Bioorg Med Chem Lett, 2012).

Values after ≈ are worked out from the molar mass of the structure shown. Active and inactive are the calls of the source. The calls are words filed in the database; no cut-off is given here. Where only a bound is given, the exact number is not on record here.

Broadly, the MIC is the lowest concentration that inhibits growth of the organism. Higher therefore signals weaker potency.

The test system of data set [1] is Mycobacterium tuberculosis. The data set is described as follows: Antitubercular activity against non-culturable Mycobacterium tuberculosis assessed as reduction in dormant cell viability at 10 ug/mL measured for 7 days by MPN assay. The data set is classed as functional, organism-based. Put shortly:
(§1)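 Bacilli were grown in potassium-deficient Sauton's medium with ADC and 0.05% Tween-80 at 37 °C and 200 rpm. Dormancy was confirmed by failure to form colonies on agar-solidified Sauton's. Non-culturable cells were washed and exposed to compound for 7 days, then resuscitated in liquid Sauton's alongside untreated cells. Recovered cell concentration was estimated by Most Probable Number assay with statistical treatment.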

For data set [2], the system named is Mycobacterium tuberculosis. Description: Antitubercular activity against log phase culture of Mycobacterium tuberculosis H37Rv ATCC 27294 by agar dilution method. Format: functional. Put shortly: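 H37Rv (ATCC27294) was tested by agar dilution, with the compound serially diluted from 50 to 0.78 in duplicate. MIC was taken as the lowest concentration giving complete growth inhibition.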
For orientation: In agar dilution the substance is mixed into plates at graded concentrations.

Data set [3] in a line: Cytotoxicity against HEK293T cells assessed as cellular growth at 25 uM by MTT assay. Format: cell-based, HEK-293T. Particulars: human, read-out: Activity. Summed up: (§2)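 HEK293T cells were exposed to compound at 25 and 100 and read out by MTT assay.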
A general note: Tetrazolium assays rely on reduction of a dye to a coloured formazan, in cell work by metabolically active cells.

A short description of data set [4]: Cytotoxicity against HEK293T cells assessed as cellular growth at 100 uM by MTT assay. Format: cell-based, HEK-293T. As to conditions: human, read-out: Activity. Put shortly: as §2
Data set [5] deals with Mycobacterium tuberculosis. Description: Antitubercular activity against non-culturable Mycobacterium tuberculosis assessed as log reduction in dormant cell viability at 10 ug/mL measured for 7 days by MPN assay relative to control. Format: functional. Summed up: as §1
Data set [6] can be described thus: Therapeutic index, ratio of cytotoxicity against HEK293T cells to MIC for log phase culture of Mycobacterium tuberculosis H37Rv ATCC 27294. The data set is classed as cell-based, HEK-293T. Particulars: human, read-out: TI.
Data set [7] has as its system Mycobacterium tuberculosis. Description: Ratio of nitazoxanide MIC to compound MIC for log phase culture of Mycobacterium tuberculosis H37Rv ATCC 27294. The data set is classed as functional.

With `CO[C@H]1/C=C/O[C@@]2(C)Oc3c(C)c(O)c4c(O)c(c(/C=N/N5CCN(C)CC5)c(O)c4c3C2=O)NC(=O)/C(C)=C\C=C\[C@H](C)[C@H](O)[C@@H](C)[C@@H](O)[C@@H](C)[C@H](OC(C)=O)[C@@H]1C` [RIFAMPIN], in data set [1], the result was Active. The same compound displayed an MIC in data set [2] of 0.48 µM (≈ 0.395 µg/mL).

`O=C(Nc1ncc([N+](=O)[O-])s1)c1ccc(-c2ccc([N+](=O)[O-])cc2)o1`: the viability at 25 µM in data set [3] amounted to 88.4%. For the same compound, the viability at 100 µM in data set [4] amounted to 79.2%. The same compound had an MIC in data set [2] of 17.3 µM (≈ 6.25 µg/mL).

For the compound `O=C(Nc1ncc([N+](=O)[O-])s1)c1ccc([N+](=O)[O-])o1`, the viability at 25 µM in data set [3] turned out to be 87.4%. Besides, the FC in data set [5] is on record as 1. Further, the selectivity ratio in data set [6] is above 20. In addition, the Ratio in data set [7] came to 29. Moreover, in data set [4], the viability at 100 µM was determined as 67.3%. The MIC in data set [2] was 5.48 µM (≈ 1.56 µg/mL).

With `O=C(Nc1ncc([N+](=O)[O-])s1)c1ccc(-c2ccc(Cl)cc2)o1`, the viability at 25 µM in data set [3] was 75%. Further, the viability at 100 µM in data set [4] amounted to 74.1%. Also, in data set [2], the MIC amounted to 17.9 µM (≈ 6.25 µg/mL).

In the case of `CC(C)c1cc(C(=O)Nc2ncc([N+](=O)[O-])s2)c(O)c(C(C)C)c1`, the viability at 25 µM in data set [3] worked out at 29.4%. The viability at 100 µM in data set [4] stood at 7.1%. Further, the minimal inhibitory concentration (MIC) in data set [2] was determined as 17.9 µM (≈ 6.25 µg/mL).

With `O=C(Oc1c(Cl)cc(Cl)cc1C(=O)Nc1ncc([N+](=O)[O-])s1)c1ccccc1`, the viability at 25 µM in data set [3] was 100%. In data set [4], the viability at 100 µM came to 61.6%. Moreover, the MIC in data set [2] stood at 28.5 µM (≈ 12.5 µg/mL).

Turning to `CC(=O)Oc1c(Cl)cc(Cl)cc1C(=O)Nc1ncc([N+](=O)[O-])s1`, in data set [3], the viability at 25 µM was found to be 100%. In data set [7], the Ratio was 2.44. Besides, the viability at 100 µM in data set [4] stood at 95.1%. In addition, the lowest concentration to inhibit growth in data set [2] (MIC) was 66.5 µM (≈ 25 µg/mL).

In the case of `O=C(Oc1c(C(=O)Nc2ncc([N+](=O)[O-])s2)cc([N+](=O)[O-])cc1[N+](=O)[O-])c1ccccc1`, the MIC in data set [2] was above 109 µM.

For `O=C(Nc1nc2ccc([N+](=O)[O-])cc2s1)c1ccc([N+](=O)[O-])o1`, the viability at 25 µM in data set [3] came to 100%. For the same compound, the FC in data set [5] is reported as 1. The viability at 100 µM in data set [4] came to 43.3%. The compound further came in with an MIC in data set [2] of 150 µM (≈ 50 µg/mL).

In turn, `O=C(Oc1cc(Cl)ccc1C(=O)Nc1ncc([N+](=O)[O-])s1)c1ccccc1` displayed a minimal inhibitory concentration (MIC) in data set [2] above 124 µM.

With `Cc1ccc(-c2ccc(C(=O)Nc3ncc([N+](=O)[O-])s3)o2)cc1`, in data set [3], the viability at 25 µM worked out at 94.1%. Also, the viability at 100 µM in data set [4] is 91.5%. Besides, 19 µM (≈ 6.25 µg/mL) was the least that counted as inhibitory in data set [2] (MIC).

As for `CC(=O)Oc1cc(Cl)ccc1C(=O)Nc1ncc([N+](=O)[O-])s1`, the viability at 25 µM in data set [3] was 100%. Moreover, the Ratio in data set [7] was found to be 4.4. In addition, the viability at 100 µM in data set [4] is 83.5%. Also, in data set [2], it took 36.6 µM (≈ 12.5 µg/mL) to inhibit growth (MIC).

Regarding `COc1ccc(O)c(C(=O)Nc2ncc([N+](=O)[O-])s2)c1`, in data set [3], the viability at 25 µM amounted to 100%. For the same compound, in data set [4], the viability at 100 µM was 100%. Moreover, the MIC in data set [2] came out at 84.7 µM (≈ 25 µg/mL).

For the compound `O=C(Nc1ncc([N+](=O)[O-])s1)c1ccco1`, the MIC in data set [2] was 206 µM (≈ 49.2 µg/mL).

For the compound `COOc1ccc(-c2ccc(C(=O)Nc3ncc([N+](=O)[O-])s3)o2)cc1`, the viability at 25 µM in data set [3] is 100%. Besides, the viability at 100 µM in data set [4] worked out at 95.7%. The same compound registered an MIC in data set [2] of 72.4 µM (≈ 26.2 µg/mL).

Consider `CC(=O)Oc1ccc(Cl)cc1C(=O)Nc1ncc([N+](=O)[O-])s1`, for which, in data set [3], the viability at 25 µM worked out at 59.5%. The Ratio in data set [7] is recorded as 8.9. Also, the viability at 100 µM in data set [4] was 31.1%. Moreover, in data set [2], the MIC was determined as 18.3 µM (≈ 6.25 µg/mL).

Regarding `O=C(Nc1ncc([N+](=O)[O-])s1)c1ccc(-c2ccc(Br)cc2)o1`, in data set [3], the viability at 25 µM is 89.1%. In addition, in data set [4], the viability at 100 µM was determined as 70.3%. Moreover, the MIC in data set [2] is 31.7 µM (≈ 12.5 µg/mL).

Consider `O=C(Oc1ccc(Cl)cc1C(=O)Nc1ncc([N+](=O)[O-])s1)c1ccccc1`, for which the viability at 25 µM in data set [3] came to 72.2%. In addition, the viability at 100 µM in data set [4] is 23.7%. The MIC in data set [2] was 15.5 µM (≈ 6.25 µg/mL).

`CC(=O)Oc1ccccc1C(=O)Nc1ncc([N+](=O)[O-])s1` [NITAZOXANIDE] returned an MIC in data set [2] of 163 µM (≈ 50 µg/mL).

`O=C(Nc1ncc([N+](=O)[O-])s1)c1ccc([N+](=O)[O-])s1`: the viability at 25 µM in data set [3] turned out to be 100%. Moreover, the viability at 100 µM in data set [4] was 35.9%. In data set [2], it took 20.8 µM (≈ 6.25 µg/mL) to inhibit growth (MIC).

In the case of `CC(=O)Oc1c(C(=O)Nc2ncc([N+](=O)[O-])s2)cc(C(C)C)cc1C(C)C`, the viability at 25 µM in data set [3] was determined as 45.9%. Further, in data set [7], the Ratio came to 2.54. Also, the viability at 100 µM in data set [4] came to 20.6%. This compound displayed an MIC in data set [2] of 63.9 µM (≈ 25 µg/mL).

In the case of `COc1ccc(OC(=O)c2ccccc2)c(C(=O)Nc2ncc([N+](=O)[O-])s2)c1`, the viability at 25 µM in data set [3] was determined as 100%. For the same compound, the viability at 100 µM in data set [4] was 67.6%. In data set [2], the lowest concentration to inhibit growth (MIC) was 15.6 µM (≈ 6.25 µg/mL).

As to `COc1ccc(OC(C)=O)c(C(=O)Nc2ncc([N+](=O)[O-])s2)c1`, the viability at 25 µM in data set [3] turned out to be 100%. The Ratio in data set [7] is on record as 2.19. Moreover, the viability at 100 µM in data set [4] came out at 94.1%. In addition, the MIC in data set [2] came out at 74.1 µM (≈ 25 µg/mL).

For `CC(C)c1cc(C(=O)Nc2ncc([N+](=O)[O-])s2)c(OC(=O)c2ccccc2)c(C(C)C)c1`, the minimum inhibitory concentration (MIC) in data set [2] is above 110 µM.

As to `NNC(=O)c1ccncc1` [ISONIAZID], the outcome in data set [1] was Active. In addition, in data set [2], inhibition of growth (MIC) required 0.72 µM (≈ 0.0987 µg/mL).

On to `O=C(Nc1ncc([N+](=O)[O-])s1)c1ccc(Cl)cc1O`, for which the MIC in data set [2] was above 167 µM.

Turning to `O=C(Nc1ncc([N+](=O)[O-])s1)c1cc(Cl)ccc1O`, the viability at 25 µM in data set [3] was 100%. In addition, the viability at 100 µM in data set [4] worked out at 63%. This compound also registered an MIC in data set [2] of 20.9 µM (≈ 6.25 µg/mL).

As for `O=C(Nc1ncc([N+](=O)[O-])s1)c1cc(Cl)cc(Cl)c1O`, the viability at 25 µM in data set [3] turned out to be 100%. Moreover, in data set [4], the viability at 100 µM is 23.5%. Besides, the MIC in data set [2] is 74.8 µM (≈ 25 µg/mL).

As for `O=C(Nc1ncc([N+](=O)[O-])s1)c1cccs1` [TENONITROZOLE], in data set [3], the viability at 25 µM came out at 100%. Besides, the viability at 100 µM in data set [4] came to 93.4%. For the same compound, in data set [2], inhibition of growth (MIC) required 24.5 µM (≈ 6.25 µg/mL).
